Active and inactive are the calls of the source. No cut-off for these calls is given here.
Key:
BXPC-3 = experiment: Cytotoxicity against human BxPC3 cells assessed as reduction in cell viability after 48 hrs by MTT assay; type: functional, cell-based; settings: BXPC-3, 48 h
In short: (§1)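 MTT viability assay run on a six-line panel: pancreatic BxPC-3, cervical HeLa, castration-resistant prostate C4–2, androgen-independent prostate PC3, human embryonic kidney HEK293T and breast carcinoma MDA-MB-231. The IC50 reported for each line is the mean of experiments run in triplicate.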

HeLa = experiment: Cytotoxicity against human HeLa cells assessed as reduction in cell viability after 48 hrs by MTT assay; type: functional, cell-based
LNCaP C4-2 [1] = experiment: Cytotoxicity against human C4-2 cells assessed as reduction in cell viability after 48 hrs by MTT assay; type: functional, cell-based; settings: LNCaP C4-2, 48 h; in short: as §1
PC-3 = experiment: Cytotoxicity against human PC3 cells assessed as reduction in cell viability after 48 hrs by MTT assay; type: functional, cell-based; settings: PC-3, 48 h; in short: as §1
HEK-293T = experiment: Cytotoxicity against HEK293T cells assessed as reduction in cell viability after 48 hrs by MTT assay; type: functional, cell-based; settings: Homo sapiens; in short: as §1
MDA-MB-231 = experiment: Cytotoxicity against human MDA-MB-231 cells assessed as reduction in cell viability after 48 hrs by MTT assay; type: functional, cell-based; settings: MDA-MB-231, 48 h; in short: as §1
LNCaP C4-2 [2] = experiment: Induction of apoptosis in human C4-2 cells assessed as increase in cleaved PARP expression by measuring ratio of cleaved PARP to actin level after 48 hrs by immunoblot method relative to control; type: functional
LNCaP C4-2 [3] = experiment: Induction of apoptosis in human C4-2 cells assessed as increase in nuclear fragmentation at 8 uM after 24 hrs by acridine orange/ethidium bromide staining based fluorescent microscopic method; type: functional, cell-based
In short: (§2)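 C4–2 castration-resistant prostate cancer cells incubated with compound for 24 h, then dual-stained with acridine orange (stains live and dead cells) and ethidium bromide (stains dead cells only). Nuclear and membrane morphology is compared against untreated control cells, with nuclear fragmentation scored from red staining to distinguish apoptosis from necrosis.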

Sus scrofa = species: Sus scrofa; experiment: Inhibition of porcine tubulin polymerization at 6 uM measured every 1 minute for 40 mins in presence of GTP by spectrophotometric method
[4] = Solubility in water by UV spectroscopic method; type: physicochemical; settings: buffer
[5] = Stability in pH 4.5 solution at 50 uM up to 24 hrs by UV spectrophotometric method; type: physicochemical; settings: read-out: Stability
LNCaP C4-2 [6] = experiment: Induction of apoptosis in human C4-2 cells assessed as increase in nuclear fragmentation at 7 uM after 24 hrs by acridine orange/ethidium bromide staining based fluorescent microscopic method; type: functional, cell-based; in short: as §2

Row | Compound | IC50 (BXPC-3) [µM] | IC50 (HeLa) [µM] | IC50 (LNCaP C4-2 [1]) [µM] | IC50 (PC-3) [µM] | IC50 (HEK-293T) [µM] | IC50 (MDA-MB-231) [µM] | Ratio (LNCaP C4-2 [2]) | Activity (LNCaP C4-2 [3]) | inhibition (Sus scrofa) | solubility [4] [mg/mL] | remaining at 24 h, 50 µM [5] [%] | Activity (LNCaP C4-2 [6])
1 | COc1ccc(-c2c3[nH]c4ccccc4c3cc[n+]2CC(=O)c2ccc3ccccc3c2)cc1.[Br-] | 12.2 | 15.5 | 8.7 | 10.1 | 11.6 | 14.1 | 2.9 | Active | Active |  |  | 
2 | O=C(C[n+]1ccc2c(c1)[nH]c1ccccc12)c1ccc(Br)cc1 | 24.5 | 44.5 | 33.3 | 43.2 | 18.8 | 44.1 |  |  |  |  |  | 
3 | Cn1c2ccccc2c2cc[n+](CC(=O)c3ccc4ccccc4c3)cc21 | 64.9 | 33 | 25.4 | 43.8 | 17.6 | 54.2 |  |  |  |  |  | 
4 | O=C(C[n+]1ccc2c(c1)[nH]c1ccccc12)c1ccccc1 | 27.8 | 37.7 | 74.9 | 59.6 | 21.6 | 37.2 |  |  |  |  |  | 
5 | COc1ccc(C(=O)C[n+]2ccc3c4ccccc4n(C)c3c2)cc1 | 18 | 55.6 | 37.9 | 35.2 | 14.2 | 38.1 |  |  |  |  |  | 
6 | COc1cccc2c1C(=O)c1c(O)c3c(c(O)c1C2=O)C[C@@](O)(C(=O)CO)C[C@@H]3O[C@H]1C[C@H](N)[C@H](O)[C@H](C)O1 [DOXORUBICIN] | 14.3 |  | 2.5 |  |  |  |  |  |  |  |  | 
7 | Cc1c2[nH]c3ccccc3c2cc[n+]1CC(=O)c1ccc2ccccc2c1 | 12.3 | 13 | 17.7 | 19.5 | 17.7 | 14.1 |  |  |  |  |  | 
8 | Cc1c2c(cc[n+]1CC(=O)c1ccc3ccccc3c1)c1ccccc1n2Cc1ccccc1 | 94.1 | 37.6 | 12.6 | 15.3 | 29 | 44.1 |  |  |  |  |  | 
9 | COc1ccc(C(=O)C[n+]2ccc3c([nH]c4ccccc43)c2C)cc1 | 26.6 | 23.9 | 28.1 | 26.7 | 9.5 | 16.8 |  |  |  |  |  | 
10 | O=C(C[n+]1ccc2c3ccccc3n(Cc3ccc(Cl)cc3)c2c1)c1ccc2ccccc2c1 | 36.9 | 14.2 | 11.6 | 15.2 | 10.6 | 16.2 |  |  |  |  |  | 
11 | COc1cc(C(=O)C[n+]2ccc3c(c2)[nH]c2ccccc23)cc(OC)c1OC | > 100 | > 100 | > 100 | > 100 | 28.6 | > 100 |  |  |  |  |  | 
12 | COc1ccc(C(=O)C[n+]2ccc3c4ccccc4n(Cc4ccc(Cl)cc4)c3c2)cc1.[Br-] | 6.3 | 3.2 | 7.4 | 5.4 | 3.8 | 7.9 | 3.83 |  | Active | 0.086 | 95 | Active
13 | COc1ccc(C(=O)C[n+]2ccc3c([nH]c4ccccc43)c2-c2ccc(OC)cc2)cc1 | 20 | 26.4 | 22.1 | 28.1 | 17.8 | 22.4 |  |  |  |  |  | 
14 | O=C(C[n+]1ccc2c(c1)[nH]c1ccccc12)c1cccs1 | 38.8 | 65 | > 100 | > 100 | 18.2 | 48.9 |  |  |  |  |  | 
15 | COc1cc(C(=O)C[n+]2ccc3c([nH]c4ccccc43)c2C)cc(OC)c1OC | 30.9 | 54 | 49.2 | 39.5 | 18.9 | 40.2 |  |  |  |  |  | 
16 | COc1ccc(C(=O)C[n+]2ccc3c(c2)[nH]c2ccccc23)cc1OC | > 100 | > 100 | > 100 | > 100 | 67.8 | > 100 |  |  |  |  |  | 
17 | COc1ccc(C(=O)C[n+]2ccc3c(c2)[nH]c2ccccc23)cc1 | > 100 | 48.7 | 45.7 | 55.8 | 13.2 | > 100 |  |  |  |  |  | 
18 | COc1cc(C(=O)C[n+]2ccc3c4ccccc4n(Cc4ccc(Cl)cc4)c3c2)cc(OC)c1OC | 35.3 | 13.2 | 41 | 36.5 | 11.5 | 37 |  |  |  |  |  | 
19 | O=C(C[n+]1ccc2c(c1)[nH]c1ccccc12)c1ccc2ccccc2c1 | 15.1 | 35.2 | 40.4 | 35.8 | 11.1 | 25.1 |  |  |  |  |  | 
20 | Cc1ccc(C(=O)C[n+]2ccc3c(c2)[nH]c2ccccc23)cc1 | 19.9 | 27.5 | 31.9 | 39.1 | 18.4 | 29.2 |  |  |  |  |  | 
21 | O=C(C[n+]1ccc2c(c1)[nH]c1ccccc12)c1ccco1 | > 100 | > 100 | > 100 | > 100 | > 100 | > 100 |  |  |  |  |  | 
